Data set [1] has as its target T1, Cholecystokinin receptor type A (Cavia porcellus, UniProt Q63931).
T1 sequence (Q63931 whole entry): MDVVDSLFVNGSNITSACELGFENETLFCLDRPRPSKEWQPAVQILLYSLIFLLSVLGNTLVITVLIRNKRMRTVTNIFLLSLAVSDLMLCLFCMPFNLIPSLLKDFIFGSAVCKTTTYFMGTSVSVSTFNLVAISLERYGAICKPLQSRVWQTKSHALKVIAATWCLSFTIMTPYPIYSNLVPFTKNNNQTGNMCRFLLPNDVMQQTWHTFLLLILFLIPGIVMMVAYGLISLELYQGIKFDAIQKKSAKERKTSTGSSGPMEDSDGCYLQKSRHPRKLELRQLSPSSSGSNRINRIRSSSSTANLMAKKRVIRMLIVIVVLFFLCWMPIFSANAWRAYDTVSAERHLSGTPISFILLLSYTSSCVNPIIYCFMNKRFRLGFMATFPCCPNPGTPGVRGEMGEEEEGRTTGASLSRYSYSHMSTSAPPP
Put plainly: Inhibition of 20 pM [125I]BH-CCK-8S binding to guinea pig pancreas membrane Cholecystokinin 1 receptor. The method in brief:
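Competition binding in guinea pig pancreas cell homogenates against 20 pM [125I]BH-CCK-8S; pKi ± SEM derived from at least three separate experiments.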

Data set [2] has as its target T2, Gastrin/cholecystokinin type B receptor (Mus musculus, UniProt P56481).
T2 sequence (P56481 whole entry): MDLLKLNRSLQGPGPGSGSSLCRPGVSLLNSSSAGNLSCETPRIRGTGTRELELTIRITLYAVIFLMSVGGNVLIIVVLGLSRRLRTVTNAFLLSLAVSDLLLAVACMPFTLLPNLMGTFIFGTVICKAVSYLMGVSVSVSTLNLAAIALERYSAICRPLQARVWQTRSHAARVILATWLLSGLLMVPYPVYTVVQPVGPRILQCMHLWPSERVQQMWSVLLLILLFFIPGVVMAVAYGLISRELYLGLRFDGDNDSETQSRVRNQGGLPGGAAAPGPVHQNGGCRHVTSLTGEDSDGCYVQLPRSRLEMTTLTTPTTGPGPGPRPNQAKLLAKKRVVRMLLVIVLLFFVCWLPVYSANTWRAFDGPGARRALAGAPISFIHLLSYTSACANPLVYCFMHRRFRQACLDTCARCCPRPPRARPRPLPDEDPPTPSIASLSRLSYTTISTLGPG
Put plainly: Inhibition of 20 pM [125I]BH-CCK-8S binding to mouse cortical membrane Cholecystokinin 2 receptor. The method in brief: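 Competition binding in mouse cortical membrane homogenates against 20 pM [125I]BH-CCK-8S tracer; pKi ± SEM from at least three separate experiments.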

Data set [3] in a line: Log D value was measured in octanol/buffer (pH 7.5). Format: physicochemical. Summed up:
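Partition between octanol and buffer at pH 7.5.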

A short description of data set [4]: Percent material excreted unchanged was detected in the bile by i.v. administration (10 uM/Kg) to anesthetized rat. The data set is classed as ADME. To be noted: iv, read-out: Activity. The method in brief: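 Anesthetized rats dosed iv bolus at 10 μmol/kg; bile duct cannulated, bile collected in 15 min intervals over 150 min total; unchanged compound measured by HPLC, reported as percent excreted.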

For data set [5], the target named is T3, Gastrin/cholecystokinin type B receptor (Mus musculus) (UniProt P56481).
T3 sequence (whole entry): T2 sequence (P56481 whole entry)
Nature of the data set: Loss of Cholecystokinin 2 receptor activity relative to parent compound. The data set is classed as functional.

Data set [6] is described as follows: Percent material excreted unchanged was detected in the bile by i.v. administration (1 or 10 uM/Kg) to anesthetized rat. Format: ADME. To be noted: iv, read-out: Activity. Summed up: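 Anesthetized rats, iv bolus at 1 or 10 μmol/kg; bile duct cannulated, bile collected in 15 min intervals over 150 min total; unchanged compound in bile quantified by HPLC, expressed as percent of dose. Compounds given as bis(N-methyl-D-glucamine) salts.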

A value given as a limit tells only on which side of the number the result lay.

A word on the Ki: it is a measure of affinity in units of concentration, obtained from inhibition or displacement. Turning to `O=C(O)c1cc(NC(=O)c2cc(-c3ccccc3)[nH]c2CCC23CC4CC(CC(C4)C2)C3)cc(C(=O)O)c1`, the Ki is 5.01 µM in data set [1] and 0.2 µM in data set [2].

On to `O=C(O)c1cc(NC(=O)c2[nH]c(-c3ccccc3)nc2CC2CCCCCC2)cc(C(=O)O)c1`, for which, in data set [1], affinity was put at a Ki of 7.94 µM.

For orientation: logD means lipophilicity at a set pH, counting ionised and neutral species. Molecule `CNC[C@H](O)[C@@H](O)[C@H](O)[C@H](O)CO.O=C(O)c1cc(NC(=O)c2[nH]c(-c3ccc4ccccc4c3)nc2CC2CCCCCC2)cc(C(=O)O)c1` gave a Ki in data set [1] of 3.16 µM. In data set [3], this molecule came in with a logD of 0.7. The dose excreted in data set [4] was 53%.

`O=C(O)c1cc(NC(=O)c2[nH]c(-c3ccc4[nH]ccc4c3)nc2CC2CCCCCC2)cc(C(=O)O)c1`: the figures for the inhibitory constant (Ki) in data set [1] and in data set [2] were 5.01 µM and 1 µM, respectively.

Take `CNC[C@H](O)[C@@H](O)[C@H](O)[C@H](O)CO.O=C(O)c1cc(NC(=O)c2cc(-c3ccc4ccccc4c3)[nH]c2CC2CCCCCC2)cc(C(=O)O)c1`: the inhibitory constant (Ki) in data set [1] is 2.51 µM; in data set [2], 0.2 µM. Besides, the logD in data set [3] was found to be 1.4. For the same molecule, the dose excreted in data set [4] came to 59%.

As for `O=C(O)c1cc(NC(=O)c2cc(-c3ccccc3)[nH]c2CC2CCCCCC2)cc(C(=O)O)c1`, the values for the Ki in data set [1] and in data set [2] were 7.94 µM and 0.251 µM, respectively.

As to `O=C(O)c1cc(NC(=O)[C@H](Cc2ccccc2)NC(=O)c2cc3cc[nH]c3cc2C(=O)NCC23CC4CC(CC(C4)C2)C3)cc(C(=O)O)c1`, the inhibitory constant (Ki) is 3.98 µM in data set [1] and 0.001 µM in data set [2].

Turning to `CNC[C@H](O)[C@@H](O)[C@H](O)[C@H](O)CO.O=C(O)c1cccc(NC(=O)c2[nH]c(-c3ccc4ccccc4c3)nc2CC2CCCCCC2)c1`, the Ki in data set [2] is 0.794 µM. Moreover, the log distribution coefficient (logD) in data set [3] amounted to 2.8. Moreover, the dose excreted in data set [4] worked out at 5%.

As to `CNC[C@H](O)[C@@H](O)[C@H](O)[C@H](O)CO.O=C(O)c1cccc(NC(=O)c2cc(-c3ccc4ccccc4c3)[nH]c2CC2CCCCCC2)c1`, the figures for the inhibition constant Ki in data set [1] and in data set [2] were 3.98 µM and 1.26 µM, respectively. The logD in data set [3] was found to be 2.9. In addition, in data set [4], the dose excreted amounted to 6%.

Molecule `CN(C(=O)[C@H](Cc1ccccc1)NC(=O)c1cc2[nH]cnc2cc1C(=O)NCC12CC3CC(CC(C3)C1)C2)c1cc(C(=O)O)cc(C(=O)O)c1` gave a Ki in data set [1] of 3.98 µM. The Activity in data set [5] was determined as 2.

Regarding `O=C(O)c1cc(NC(=O)[C@H](Cc2ccccc2)NC(=O)C2C3c4ccccc4C(c4ccccc43)C2C(=O)NCC23CC4CC(CC(C4)C2)C3)cc(C(=O)O)c1` (some centres not stated), the inhibitory constant (Ki) in data set [1] is 2 µM.

On to `O=C(O)c1cc(NC(=O)c2[nH]c(-c3ccccc3)nc2CC23CC4CC(CC(C4)C2)C3)cc(C(=O)O)c1`, for which the inhibition constant (Ki) in data set [1] is 3.16 µM; in data set [2], 0.158 µM.

The molecule `O=C(O)c1cc(NC(=O)[C@H](Cc2ccccc2)NC(=O)c2ccccc2C(=O)NCC23CC4CC(CC(C4)C2)C3)cc(C(=O)O)c1` had a Ki in data set [2] of 0.0316 µM.

As for `CNC[C@H](O)[C@@H](O)[C@H](O)[C@H](O)CO.O=C(O)c1cc(NC(=O)[C@H](Cc2ccccc2)NC(=O)c2cc3[nH]cnc3cc2C(=O)NCC23CC4CC(CC(C4)C2)C3)cc(C(=O)O)c1`, the values for the Ki in data set [1] and in data set [2] were 1.58 µM and 0.00501 µM, respectively. Moreover, in data set [6], the dose excreted was determined as 45%. In data set [3], this molecule had a pH-dependent lipophilicity (logD) of -2.3.

Regarding `CN(C(=O)c1cc2[nH]cnc2cc1C(=O)NCC12CC3CC(CC(C3)C1)C2)[C@@H](Cc1ccccc1)C(=O)Nc1cc(C(=O)O)cc(C(=O)O)c1`, the Activity in data set [5] was found to be 0.7. In data set [2], this molecule had a Ki of 0.0251 µM.

In data set [1], `CNC[C@H](O)[C@@H](O)[C@H](O)[C@H](O)CO.O=C(NCC12CC3CC(CC(C3)C1)C2)c1cc2nc[nH]c2cc1C(=O)N[C@@H](Cc1ccccc1)C(=O)Nc1cc(CO)cc(CO)c1` showed a Ki of 3.98 µM. For the same molecule, in data set [6], the dose excreted came out at 22%. In data set [3], this molecule had a pH-dependent lipophilicity (logD) of 3.7.

As to `O=C(O)c1cc(NC(=O)c2cc(-c3ccccc3)[nH]c2CC23CC4CC(CC(C4)C2)C3)cc(C(=O)O)c1`, the inhibition constant Ki in data set [1] is 7.94 µM; in data set [2] it was 0.126 µM.

Turning to `O=C(O)CCNC(=O)c1cc(-c2ccccc2)[nH]c1CC12CC3CC(CC(C3)C1)C2`, the results for the inhibitory constant (Ki) in data set [1] and in data set [2] were 10 µM and 3.16 µM, respectively.

Take `CNC[C@H](O)[C@@H](O)[C@H](O)[C@H](O)CO.O=C(O)c1cccc(NC(=O)[C@H](Cc2ccccc2)NC(=O)c2cc3[nH]cnc3cc2C(=O)NCC23CC4CC(CC(C4)C2)C3)c1`: the Ki in data set [1] is 5.01 µM; in data set [2] it was 0.398 µM. Also, in data set [6], the dose excreted was 39%. The molecule also yielded a logD in data set [3] of 1.1.

Take `CNC[C@H](O)[C@@H](O)[C@H](O)[C@H](O)CO.O=C(Nc1cc(CO)cc(CO)c1)c1[nH]c(-c2ccc3ccccc3c2)nc1CC1CCCCCC1`: the Ki in data set [1] was 3.16 µM; in data set [2] it was 3.98 µM. In addition, in data set [3], the logD is more than 4. In addition, the dose excreted in data set [4] amounted to 1%.

`O=C(O)c1cc(NC(=O)c2[nH]c(-c3ccccc3)nc2CCC23CC4CC(CC(C4)C2)C3)cc(C(=O)O)c1`: the Ki in data set [1] is 6.31 µM; in data set [2] it was 0.631 µM.

For the origin of these results see ChEMBL document CHEMBL1141134, “Scaffold hopping with molecular field points: identification of a cholecystokinin-2 (CCK2) receptor pharmacophore and its use in the design of a prototypical series of pyrrole- and imidazole-based CCK2 antagonists” (J Med Chem, 2005).
